Values after ≈ are worked out from the molar mass of the structure shown.
What was measured:
Staphylococcus aureus [1] = test: Antimicrobial activity against hospital-acquired vancomycin-intermediate Staphylococcus aureus NRS126 infected in human THP-1 cells assessed as bacterial count per mg of cell protein at low extracellular compound concentration after 24 hrs; assay type: functional
How it was run: (§1)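 Human THP-1 macrophage-like cells were infected with S. aureus to a postphagocytosis inoculum of 1.5 × 10^6 to 3.0 × 10^6 CFU/mg cell protein. Cells were then exposed 24 h to increasing extracellular antibiotic concentrations. Response was the log10 CFU change per mg protein from the postphagocytosis inoculum, n = 3. A Hill function was fitted on log-transformed axes. E0 and Emax were extrapolated to infinitely low and high concentrations. Cs was read by graphical interpolation. Concentrations were expressed as multiples of the broth MIC at pH 5.5 or pH 7.4.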

Staphylococcus aureus [2] = test: Antimicrobial activity against hospital-acquired vancomycin-resistant Staphylococcus aureus VRS1 infected in human THP-1 cells assessed as change in bacterial count after 24 hrs; assay type: functional, cell-based; settings: VRS1, THP-1, 24 h
How it was run: (§2)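 THP-1 macrophages infected as described previously, with a postphagocytosis inoculum of 1.5 × 10⁶ to 3.0 × 10⁶ CFU/mg cell protein. Cells were exposed 24 h to increasing extracellular antibiotic concentrations. Response is the change in log10 CFU/mg protein from the inoculum (n = 3), fitted to a Hill function. E0 and Emax were extrapolated to infinitely low and high concentrations. EC50 and static concentration (graphical interpolation) are expressed as multiples of the broth MIC at pH 5.5 or 7.4.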

Staphylococcus aureus [3] = test: Antimicrobial activity against Panton-valentine leucocidin-positive community-acquired methicillin-resistant Staphylococcus aureus N4090440 infected in human THP-1 cells assessed as bacterial count per mg of cell protein at low extracellular compound concentration after 24 hrs; assay type: functional
How it was run: (§3)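 THP-1 human macrophages infected with S. aureus (postphagocytosis inoculum 1.5 × 10^6 to 3.0 × 10^6 CFU/mg cell protein), then incubated 24 h with increasing extracellular antibiotic concentrations. Change in log10 CFU/mg cell protein from the postphagocytosis inoculum, n = 3. Hill function fitted on log-transformed data. Low-concentration value (E0) and high-concentration value (Emax) are extrapolated. Where a pH is given, concentrations are expressed as multiples of the broth MIC at that pH.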

Staphylococcus aureus [4] = test: Antimicrobial activity against Panton-valentine leucocidin-positive community-acquired methicillin-resistant Staphylococcus aureus N4090440 infected in human THP-1 cells assessed as change in bacterial count after 24 hrs; assay type: functional, organism-based; settings: N4090440, THP-1, 24 h; how it was run: as §3
Staphylococcus aureus [5] = test: Antimicrobial activity against Panton-valentine leucocidin-positive community-acquired methicillin-resistant Staphylococcus aureus STA 44 infected in human THP-1 cells assessed as bacterial count per mg of cell protein at low extracellular compound concentration after 24 hrs; assay type: functional; how it was run: as §3
Staphylococcus aureus [6] = test: Antimicrobial activity against Panton-valentine leucocidin-positive community-acquired methicillin-resistant Staphylococcus aureus STA 44 infected in human THP-1 cells assessed as change in bacterial count after 24 hrs; assay type: functional, organism-based; settings: STA 44, THP-1, 24 h; how it was run: as §3
Staphylococcus aureus [7] = test: Antimicrobial activity against Panton-valentine leucocidin-positive community-acquired methicillin-resistant Staphylococcus aureus N4090440 infected in human THP-1 cells assessed as change in bacterial count after 24 hrs at pH 5.5; assay type: functional, organism-based; settings: N4090440, THP-1, 24 h; how it was run: as §3
Staphylococcus aureus [8] = test: Antimicrobial activity against Panton-valentine leucocidin-positive community-acquired methicillin-resistant Staphylococcus aureus STA 228 infected in human THP-1 cells assessed as change in bacterial count after 24 hrs at pH 5.5; assay type: functional, organism-based; settings: STA 228, THP-1, 24 h; how it was run: as §3
Staphylococcus aureus [9] = test: Antimicrobial activity against hospital-acquired vancomycin-resistant Staphylococcus aureus VRS1 infected in human THP-1 cells assessed as change in bacterial count after 24 hrs at pH 5.5; assay type: functional, cell-based; settings: VRS1, THP-1, 24 h; how it was run: as §2
Staphylococcus aureus [10] = test: Antimicrobial activity against Panton-valentine leucocidin-positive community-acquired methicillin-resistant Staphylococcus aureus NRS192 infected in human THP-1 cells assessed as change in bacterial count after 24 hrs at pH 5.5; assay type: functional, organism-based; settings: NRS192, THP-1, 24 h; how it was run: as §3
Staphylococcus aureus [11] = test: Antimicrobial activity against methicillin-susceptible Staphylococcus aureus ATCC 11632 infected in human THP-1 cells assessed as change in bacterial count after 24 hrs at pH 5.5; assay type: functional, organism-based; settings: ATCC 11632, THP-1, 24 h; how it was run: as §2
Staphylococcus aureus [12] = test: Antimicrobial activity against methicillin-susceptible Staphylococcus aureus NRS52 infected in human THP-1 cells assessed as bacterial count per mg of cell protein at high extracellular compound concentration after 24 hrs at pH 5.5; assay type: functional; how it was run: as §1
Staphylococcus aureus [13] = test: Antimicrobial activity against hospital-acquired methicillin-resistant Staphylococcus aureus ATCC 33591 infected in human THP-1 cells assessed as change in bacterial count after 24 hrs at pH 5.5; assay type: functional, organism-based; settings: ATCC 33591, THP-1, 24 h; how it was run: as §2
Staphylococcus aureus [14] = test: Antimicrobial activity against hospital-acquired methicillin-resistant Staphylococcus aureus […] infected in human THP-1 cells assessed as change in bacterial count after 24 hrs at pH 5.5; assay type: functional, organism-based; settings: THP-1, 24 h; how it was run: as §2
Staphylococcus aureus [15] = test: Antimicrobial activity against hospital-acquired vancomycin-intermediate Staphylococcus aureus NRS18 infected in human THP-1 cells assessed as bacterial count per mg of cell protein at high extracellular compound concentration after 24 hrs at pH 5.5; assay type: functional; how it was run: as §1
Staphylococcus aureus [16] = test: Antimicrobial activity against hospital-acquired vancomycin-intermediate Staphylococcus aureus NRS18 infected in human THP-1 cells assessed as bacterial count per mg of cell protein at low extracellular compound concentration after 24 hrs at pH 7.4; assay type: functional; how it was run: as §1
Staphylococcus aureus [17] = test: Bacteriostatic activity against hospital-acquired vancomycin-intermediate Staphylococcus aureus NRS18 infected in human THP-1 cells assessed as change in bacterial count after 24 hrs at pH 7.4; assay type: functional; how it was run: as §1
Staphylococcus aureus [18] = test: Bacteriostatic activity against hospital-acquired vancomycin-intermediate Staphylococcus aureus NRS126 infected in human THP-1 cells assessed as change in bacterial count after 24 hrs at pH 7.4; assay type: functional; how it was run: as §2
Staphylococcus aureus [19] = test: Antimicrobial activity against Panton-valentine leucocidin-positive community-acquired methicillin-resistant Staphylococcus aureus NRS192 infected in human THP-1 cells assessed as bacterial count per mg of cell protein at low extracellular compound concentration after 24 hrs at pH 7.4; assay type: functional; settings: pooled result: one value given for 6 cell lines, strains, targets or settings; how it was run: as §3
Staphylococcus aureus [20] = test: Antimicrobial activity against Panton-valentine leucocidin-positive community-acquired methicillin-resistant Staphylococcus aureus isolate MEH2225605 infected in human THP-1 cells assessed as change in bacterial count after 24 hrs at pH 7.4; assay type: functional, organism-based; settings: isolate MEH2225605, THP-1, 24 h; how it was run: as §3
Staphylococcus aureus [21] = test: Antimicrobial activity against methicillin-susceptible Staphylococcus aureus […] infected in human THP-1 cells assessed as change in bacterial count after 24 hrs; assay type: functional, organism-based; settings: THP-1, 24 h; how it was run: as §2
Staphylococcus aureus [22] = test: Antimicrobial activity against methicillin-susceptible Staphylococcus aureus ATCC 11632 infected in human THP-1 cells assessed as bacterial count per mg of cell protein at high extracellular compound concentration after 24 hrs; assay type: functional; how it was run: as §2
Staphylococcus aureus [23] = test: Antimicrobial activity against hospital-acquired methicillin-resistant Staphylococcus aureus […] infected in human THP-1 cells assessed as change in bacterial count after 24 hrs; assay type: functional, organism-based; settings: THP-1, 24 h; how it was run: as §2

## Nc1nc(/C(=N/O)C(=O)N[C@@H]2C(=O)N3C(C(=O)O)=C(/C=C4\CCN([C@@H]5CCNC5)C4=O)CS[C@H]23)ns1 [CEFTOBIPROLE]
Staphylococcus aureus [1]
  log10cfu: 3.02
Staphylococcus aureus [2]
  EC50: 0.25 µg/mL (≈ 0.468 µM)
Staphylococcus aureus [3]
  log10cfu: 3.39
Staphylococcus aureus [4]
  EC50: 0.08 µg/mL (≈ 0.15 µM)
Staphylococcus aureus [5]
  log10cfu: 2.82
Staphylococcus aureus [6]
  EC50: 0.94 µg/mL (≈ 1.76 µM)
Staphylococcus aureus [7]
  EC50: 0.54 × MIC
Staphylococcus aureus [8]
  EC50: 0.54 × MIC
Staphylococcus aureus [9]
  EC50: 0.77 × MIC
Staphylococcus aureus [10]
  EC50: 0.54 × MIC
Staphylococcus aureus [11]
  EC50: 0.41 × MIC
Staphylococcus aureus [12]
  log10cfu: 1.04
Staphylococcus aureus [13]
  EC50: 0.77 × MIC
Staphylococcus aureus [14]
  EC50: 0.77 ×MIC
Staphylococcus aureus [15]
  log10cfu: 1.01
Staphylococcus aureus [16]
  log10cfu: 2.6
Staphylococcus aureus [17]
  Activity: 0.74 mg/L
Staphylococcus aureus [18]
  Activity: 0.74 ×MIC
Staphylococcus aureus [19]
  log10cfu: 2.74
Staphylococcus aureus [20]
  EC50: 0.33 ×MIC
Staphylococcus aureus [21]
  EC50: 0.07 µg/mL (≈ 0.131 µM)
Staphylococcus aureus [22]
  log10cfu: -0.95
Staphylococcus aureus [23]
  EC50: 0.73 µg/mL (≈ 1.37 µM)
